Measurements gathered from unrelated publications.
Compare with care: the assays were run in different laboratories.
Target: Serine/threonine-protein kinase haspin (HASPIN, Homo sapiens, UniProt Q8TF76)
Sequence (Q8TF76 1-798, as in one of the studies): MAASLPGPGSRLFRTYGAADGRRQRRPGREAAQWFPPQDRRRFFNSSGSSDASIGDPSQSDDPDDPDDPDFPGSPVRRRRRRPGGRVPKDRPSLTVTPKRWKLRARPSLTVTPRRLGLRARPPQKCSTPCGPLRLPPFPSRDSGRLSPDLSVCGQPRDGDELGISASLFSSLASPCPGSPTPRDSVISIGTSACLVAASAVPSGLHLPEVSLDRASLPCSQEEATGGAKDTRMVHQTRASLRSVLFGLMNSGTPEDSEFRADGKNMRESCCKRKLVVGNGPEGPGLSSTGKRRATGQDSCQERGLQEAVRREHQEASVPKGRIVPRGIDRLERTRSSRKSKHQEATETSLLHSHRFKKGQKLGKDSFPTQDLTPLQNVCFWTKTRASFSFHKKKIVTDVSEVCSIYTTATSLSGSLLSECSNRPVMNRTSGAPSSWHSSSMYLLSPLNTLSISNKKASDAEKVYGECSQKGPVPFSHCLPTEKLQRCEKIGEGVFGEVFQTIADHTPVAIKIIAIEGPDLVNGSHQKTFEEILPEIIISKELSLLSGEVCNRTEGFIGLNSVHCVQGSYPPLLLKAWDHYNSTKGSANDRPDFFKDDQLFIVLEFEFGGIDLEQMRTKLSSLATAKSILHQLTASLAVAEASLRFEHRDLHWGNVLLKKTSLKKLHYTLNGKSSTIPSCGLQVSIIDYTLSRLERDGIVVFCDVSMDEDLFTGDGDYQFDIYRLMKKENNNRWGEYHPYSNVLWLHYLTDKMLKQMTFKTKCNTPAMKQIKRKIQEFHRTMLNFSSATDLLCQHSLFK

Cn1cc(-c2cccc(N3CCc4c(sc5c4CC(C)(C)C5)C3=O)c2CO)cc(Nc2ccncn2)c1=O — inhibition (enzyme activity; inhibitor; 1 µM): -1%
Nc1ncc(-c2nc(N3CCOCC3)nc(N3CCOCC3)n2)c(C(F)F)n1 — remaining binding (binding; competition with immobilised ligand; 10 µM): 71%
Cn1cc(-c2cc(F)cc(N3CCn4c(cc5c4CCCC5)C3=O)c2CO)cc(Nc2ccc(N3CCN(C4COC4)CC3)cn2)c1=O — inhibition (enzyme activity; inhibitor; 0.1 µM): 8%
Cn1cncc1[C@](O)(COc1ccc(C#N)cc1-c1ccc(OC(F)(F)F)cc1)c1ccc(C#N)cc1 — remaining binding (cell-free assay; competition with immobilised ligand; 1 µM): 100%
CC(C)(C)c1cc(C=C(C#N)C#N)cc(Br)c1O — remaining activity (enzyme activity; inhibitor; 0.5 µM): 67.2%
N#CC1(c2ccccn2)CCN(Cc2cc(C(=O)O)c(=O)n3ccccc23)CC1 — remaining binding (cell-free assay; competition with immobilised ligand; 1 µM): 100%
C#Cc1n[nH]c2c(-c3cn([C@@H](C)c4ccccc4)c(=O)[nH]c3=O)cc(F)cc12 — inhibition (enzyme activity; inhibitor; 0.1 µM): -5.9%
O=c1[nH]c2ccccc2n1C1CCN(Cc2ccc(-c3[nH]c4cc5ncnc5cc4nc3-c3ccccc3)cc2)CC1 — remaining signal (cell-free assay; 0.5 µM): 106%
COc1ncccc1-c1cnn2ccc(N3CCN(C(=O)OC(C)C)CC3)nc12 — remaining binding (binding; competition with immobilised ligand; 1 µM): 80%
C#Cc1n[nH]c2c(-c3cn(C(C)c4ccccn4)c(=O)[nH]c3=O)cc(F)cc12 (stereo not shown) — inhibition (enzyme activity; inhibitor; 1 µM): 18.9%
